The values below come from ChEMBL document CHEMBL4020705, “Investigation of aryl isonitrile compounds with potent, broad-spectrum antifungal activity” (Bioorg Med Chem, 2017).

Series [1] concerns Candida albicans. The series can be described thus: Antifungal activity against Candida albicans NR-29448 after 44 hrs by broth dilution assay. In kind it is functional. Particulars: NR-29448, 44 h. A digest of the protocol: (§1)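 Yeast broth microdilution per CLSI M27-A3, in RPMI-1640. Incubation is at 37 °C for at least 44 h. MIC is the lowest concentration with no visible growth, read by eye.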
For orientation: In broth dilution the organism is exposed to a series of concentrations in liquid medium.

Series [2] concerns Candida albicans. The series can be described thus: Fungicidal activity against Candida albicans NR-29448 after 18 hrs. In kind it is functional. Particulars: NR-29448, 18 h, read-out: MFC99.9. In short, it runs like this: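 Starting from the MIC plate, 5 μL aliquots are taken from wells with no growth and spotted onto YPD agar. After 18 h at 37 °C, MFC is recorded as the concentration giving a >99.9% decrease in CFU.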

For series [3], the system named is Aspergillus niger. The series can be described thus: Antifungal activity against Aspergillus niger ATCC 16888 after 44 hrs by broth dilution assay. To be noted: ATCC 16888, 44 h.
Series [4] relates to Candida albicans. The series can be described thus: Antifungal activity against Candida albicans NR-29368 after 44 hrs by broth dilution assay. Type of series: functional. Particulars: NR-29368, 44 h. In short, it runs like this: as §1
Series [5] relates to Pichia kudriavzevii. In words: Antifungal activity against Candida krusei ATCC 14243 after 44 hrs by broth dilution assay. Particulars: ATCC 14243, 44 h. In kind it is functional. In short, it runs like this:
as §1

The test system of series [6] is Cryptococcus gattii species complex. In words: Antifungal activity against Cryptococcus gattii NR-43208 after 68 hrs by broth dilution assay. In kind it is functional, Cryptococcus bacillisporus. To be noted: NR-43208, 68 h. In short, it runs like this:
(§2)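 Cryptococcus MIC follows CLSI M27-A3 broth dilution in RPMI-1640. Incubation is at 37 °C for 68 h, and the MIC is read by visual inspection.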

The test system of series [7] is Candida albicans. In words: Antifungal activity against Candida albicans ATCC 64124 after 44 hrs by broth dilution assay. In kind it is functional. To be noted: ATCC 64124, 44 h. A digest of the protocol: as §1
In series [8] the test system is HRT-18 cell line. The series can be described thus: Cytotoxicity against human HRT18 cells assessed as cell viability at 128 uM after 2 hrs by MTS assay. Type of series: cell-based. Particulars: hrt-18, 2 h. A digest of the protocol: (§3)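 HRT-18 cells are grown in RPMI-1640 with 10% fetal horse serum at 37 °C, 5% CO2. Compounds are added in triplicate for 2 h, with DMSO-matched vehicle controls. MTS is then added for 4 h and absorbance read at 490 nm. Viability is given as % of DMSO control, mean ± SD. Two-way ANOVA with Dunnett's test.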
A general note: Tetrazolium assays rely on reduction of a dye to a coloured formazan, in cell work by metabolically active cells.

In series [9] the test system is Candida tropicalis. In words: Antifungal activity against Candida tropicalis ATCC 1369 after 44 hrs by broth dilution assay. Type of series: functional. Particulars: ATCC 1369, 44 h. A digest of the protocol:
as §1

In series [10] the test system is Candida albicans. The series can be described thus: Antifungal activity against Candida albicans ATCC 29351 after 44 hrs by broth dilution assay. Type of series: functional. To be noted: ATCC 29351, 44 h. A digest of the protocol:
as §1

Series [11] has as its system Candida albicans. In words: Antifungal activity against Candida albicans ATCC MYA 573 after 44 hrs by broth dilution assay. Type of series: functional. To be noted: ATCC MYA 573, 44 h. In short, it runs like this:
as §1

Series [12] concerns Candida albicans. The series can be described thus: Antifungal activity against Candida albicans ATCC 27365 after 44 hrs by broth dilution assay. In kind it is functional. To be noted: ATCC 27365, 44 h. A digest of the protocol: as §1
In series [13] the test system is Cryptococcus gattii species complex. The series can be described thus: Antifungal activity against Cryptococcus gattii NR-43209 after 68 hrs by broth dilution assay. Type of series: functional, Cryptococcus bacillisporus. To be noted: NR-43209, 68 h. In short, it runs like this: as §2
For the next series, the system named is Aspergillus brasiliensis. The series can be described thus: Antifungal activity against Aspergillus brasiliensis ATCC 16404 after 44 hrs by broth dilution assay. To be noted: ATCC 16404, 44 h.
In series [14] the test system is HRT-18 cell line. The series can be described thus: Cytotoxicity against human HRT18 cells assessed as cell viability at 256 uM after 2 hrs by MTS assay. In kind it is cell-based. To be noted: hrt-18, 2 h. A digest of the protocol: as §3
Series [15] relates to Aspergillus fumigatus. In words: Antifungal activity against Aspergillus fumigatus NR-35301 after 44 hrs by broth dilution assay. To be noted: NR-35301, 44 h.
The test system of series [16] is Aspergillus niger. The series can be described thus: Antifungal activity against Aspergillus niger ATCC 6275 after 44 hrs by broth dilution assay. To be noted: ATCC 6275, 44 h.
Series [17] concerns Candida albicans. In words: Antifungal activity against Candida albicans NR-29446 after 44 hrs by broth dilution assay. Type of series: functional. Particulars: NR-29446, 44 h. In short, it runs like this: as §1
Series [18] deals with Nakaseomyces glabratus. The series can be described thus: Antifungal activity against Candida glabrata ATCC 66032 after 44 hrs by broth dilution assay. Type of series: functional. Particulars: ATCC 66032, 44 h. A digest of the protocol:
as §1

Series [19] deals with Candida tropicalis. The series can be described thus: Antifungal activity against Candida tropicalis ATCC 13803 after 44 hrs by broth dilution assay. Type of series: functional. To be noted: ATCC 13803, 44 h. A digest of the protocol:
as §1

In series [20] the test system is Pichia kudriavzevii. In words: Antifungal activity against Candida krusei ATCC 34135 after 44 hrs by broth dilution assay. In kind it is functional. To be noted: ATCC 34135, 44 h. In short, it runs like this: as §1
Series [21] deals with Aspergillus fumigatus. In words: Antifungal activity against Aspergillus fumigatus NR-35302 after 44 hrs by broth dilution assay. Particulars: NR-35302, 44 h.
Series [22] relates to Nakaseomyces glabratus. In words: Antifungal activity against Candida glabrata ATCC MYA-2950 after 44 hrs by broth dilution assay. Type of series: functional. Particulars: ATCC MYA-2950, 44 h. In short, it runs like this:
as §1

A further series concerns Candida parapsilosis. The series can be described thus: Antifungal activity against Candida parapsilosis ATCC 22019 after 44 hrs by broth dilution assay. Type of series: functional. To be noted: Lodderomyces parapsilosis, ATCC 22019, 44 h. A digest of the protocol:
as §1

Another series concerns Cryptococcus neoformans. The series can be described thus: Antifungal activity against Cryptococcus neoformans NR-41292 after 68 hrs by broth dilution assay. Type of series: functional. Particulars: NR-41292, 68 h. In short, it runs like this: as §2

≈ marks a conversion by molar mass, not a printed value.

For `N#Cc1ccccc1/C=C/c1ccccc1`, the MIC (commonly the lowest concentration that inhibits growth of the organism) against Candida albicans [1] was over 64 µM. Further, the MFC with Candida albicans [2] was over 64 µM.

Take `CC/C(=C\c1ccccc1C#N)c1ccc(OC)cc1`: the MIC with Candida albicans [1] is over 64 µM. In addition, the MFC with Candida albicans [2] was over 64 µM.

With `N#Cc1ccc(/C=C/c2ccccc2)cc1`, the MIC was over 64 µM against Aspergillus niger [3]; 2 µM (≈ 0.411 µg/mL) in the series with Candida albicans [4]; 32 µM (≈ 6.57 µg/mL) against Pichia kudriavzevii [5]; at most 0.5 µM in [6]; 2 µM (≈ 0.411 µg/mL) in the series with Candida albicans [7]; 16 µM (≈ 3.28 µg/mL) against Candida tropicalis [9]. Further, the MIC against Candida albicans [10] was 1 µM (≈ 0.205 µg/mL); with Candida albicans [11], 1 µM (≈ 0.205 µg/mL); in the series on Candida albicans [12], 1 µM (≈ 0.205 µg/mL); in series [13], at most 0.5 µM; against Aspergillus brasiliensis, over 64 µM; against Candida albicans [1] it was 2 µM (≈ 0.411 µg/mL). In addition, the MIC was 64 µM (≈ 13.1 µg/mL) against Aspergillus fumigatus [15]; over 64 µM with Aspergillus niger [16]; 1 µM (≈ 0.205 µg/mL) against Candida albicans [17]; 8 µM (≈ 1.64 µg/mL) in the series with Nakaseomyces glabratus [18]; 4 µM (≈ 0.821 µg/mL) against Candida tropicalis [19]; 16 µM (≈ 3.28 µg/mL) in the series on Pichia kudriavzevii [20]. Besides, the MIC in the series on Aspergillus fumigatus [21] was 32 µM (≈ 6.57 µg/mL); in the series on Nakaseomyces glabratus [22], 8 µM (≈ 1.64 µg/mL); against Candida parapsilosis it was 2 µM (≈ 0.411 µg/mL); with Cryptococcus neoformans it was at most 0.5 µM. Also, the Activity entry in the series with HRT-18 cell line [8] and with HRT-18 cell line [14] was “Non-Toxic” each time. The MFC in the series with Candida albicans [2] was over 64 µM.

Molecule `N#Cc1ccccc1/C=C/c1ccc(F)cc1` returned an MIC against Candida albicans [1] of 64 µM (≈ 14.3 µg/mL).

`CC/C(=C\c1ccccc1)c1ccccc1` yielded an MIC in the series with Candida albicans [1] of over 64 µM. Also, the MFC in the series with Candida albicans [2] was over 64 µM.

For `N#Cc1cccc(/C=C/c2ccccc2)c1`, the MIC against Candida albicans [1] came to 4 µM (≈ 0.821 µg/mL). Moreover, the MFC with Candida albicans [2] is 32 µM (≈ 6.57 µg/mL).

In the series on Candida albicans [1], `N#Cc1ccccc1C=C1CCCCC1` gave an MIC of 4 µM (≈ 0.789 µg/mL). The MFC with Candida albicans [2] is over 64 µM.

In turn, `CCCCc1ccc(/C=C/c2ccccc2C#N)cc1` displayed an MIC with Candida albicans [1] of 8 µM (≈ 2.09 µg/mL). For the same molecule, in the series on Candida albicans [2], the MFC worked out at 64 µM (≈ 16.7 µg/mL).

In the series on Candida albicans [1], `N#Cc1ccccc1-c1ccccc1` showed an MIC of 0.5 µM (≈ 0.0896 µg/mL). Also, in the series with Candida albicans [2], the MFC was over 64 µM.

For `COc1ccc(/C=C/c2ccccc2C#N)cc1`, inhibition of growth with Candida albicans [1] (MIC) required 1 µM (≈ 0.235 µg/mL). In addition, the MFC in the series with Candida albicans [2] was over 64 µM.

As for `COc1cccc(/C=C/c2ccccc2C#N)c1`, the MIC in the series with Candida albicans [1] turned out to be 16 µM (≈ 3.76 µg/mL).

As to `OC(Cn1cncn1)(Cn1cncn1)c1ccc(F)cc1F` [FLUCONAZOLE], the MIC against Aspergillus niger [3] was over 64 µM; with Candida albicans [4], over 64 µM; in the series with Pichia kudriavzevii [5] it was 64 µM (≈ 19.6 µg/mL); in [6] it was 8 µM (≈ 2.45 µg/mL); with Candida albicans [7], over 64 µM; in the series on Candida tropicalis [9] it was over 64 µM. In addition, the MIC against Candida albicans [10] is at most 0.5 µM; with Candida albicans [11], over 64 µM; in the series on Candida albicans [12], 1 µM (≈ 0.306 µg/mL); in series [13], 8 µM (≈ 2.45 µg/mL); against Aspergillus brasiliensis, over 64 µM; against Candida albicans [1], 0.5 µM (≈ 0.153 µg/mL). Further, the MIC against Aspergillus fumigatus [15] is over 64 µM; in the series with Aspergillus niger [16], over 64 µM; in the series with Candida albicans [17], over 64 µM; with Nakaseomyces glabratus [18], over 64 µM; against Candida tropicalis [19], over 64 µM; against Pichia kudriavzevii [20] it was 64 µM (≈ 19.6 µg/mL). The results for the minimum inhibitory concentration (MIC) against Aspergillus fumigatus [21], in the series on Nakaseomyces glabratus [22] and in the series on Cryptococcus neoformans were over 64 µM, over 64 µM and 8 µM (≈ 2.45 µg/mL), respectively. In addition, the MFC with Candida albicans [2] was over 64 µM.

`C/C(=C\c1ccccc1C#N)c1ccccc1` yielded an MIC against Candida albicans [1] of 8 µM (≈ 1.75 µg/mL). Also, the MFC in the series on Candida albicans [2] was over 64 µM.

`Nc1ccccc1/C=C/c1ccccc1`: inhibition of growth in the series on Candida albicans [1] (MIC) required 64 µM (≈ 12.5 µg/mL).

`N#Cc1ccccc1/C=C/c1ccc([N+](=O)[O-])cc1`: it took 8 µM (≈ 2 µg/mL) to inhibit growth with Candida albicans [1] (MIC). Also, the MFC with Candida albicans [2] was found to be 64 µM (≈ 16 µg/mL).
